Numbering of substitutions follows the chain as printed. The source made the active and inactive calls. The calls are words filed in the database; no cut-off is given here.
Tests used:
[1] = test system: Escherichia coli; assay: Inhibition of recombinant Escherichia coli N-terminal His-tagged rhomboid protease GlpG expressed in Escherichia coli C43(DE3) cells at 250 uM using gurken as substrate preincubated for 30 mins followed by substrate addition measured after 90 mins by SDS-PAGE analysis
[2] = Inhibition of recombinant Escherichia coli N-terminal His-tagged rhomboid protease GlpG expressed in Escherichia coli C43(DE3) cells using KSp53 as substrate incubated for 1 hr followed by substrate addition by fluorescence assay; settings: in the assay text read “KSp35” for “KSp53”
Method in brief: (§1)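 Started with 10 µM quenched fluorogenic peptide (KSp35 or KSp76). Fluorescence normalized to DMSO and plotted against log concentration; apparent IC50 from nonlinear regression.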

[3] = organism: Bos taurus; assay: Inhibition of bovine pancreas trypsin at 10 uM using Z-Gly-Gly-Argaminomethylcoumarin as substrate preincubated for 30 mins followed by substrate addition measured at 1 min time interval for 5 mins by fluorescence assay
Method in brief: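 Compound or DMSO preincubated with 10 nM bovine pancreatic trypsin in PBS for 30 min at 30°C. Started with Z-Gly-Gly-Arg-AMC (1 mM stock). AMC fluorescence (ex 340/em 440) read every 1 min for 5 min. Initial slope gives velocity; % activity = V inhibitor/V DMSO × 100.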

[4] = biological target: T1, Neutrophil elastase (Homo sapiens) (UniProt P08246); assay: Inhibition of human neutrophil elastase at 10 uM using N-Methoxysuccinyl-Ala-Ala-Pro-Val-p-nitroanilid as substrate preincubated for 20 mins followed by substrate addition measured at 1 min time interval for 5 mins by fluorescence assay
T1 sequence (whole entry): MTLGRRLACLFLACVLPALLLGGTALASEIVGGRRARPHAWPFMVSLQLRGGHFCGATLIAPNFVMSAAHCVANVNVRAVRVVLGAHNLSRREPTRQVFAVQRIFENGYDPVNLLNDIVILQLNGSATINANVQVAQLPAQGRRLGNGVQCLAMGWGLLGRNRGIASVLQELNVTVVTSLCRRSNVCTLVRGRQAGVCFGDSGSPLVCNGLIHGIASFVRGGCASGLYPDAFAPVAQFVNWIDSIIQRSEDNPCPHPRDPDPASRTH

[5] = biological target: T2, Cathepsin G (Homo sapiens) (UniProt P08311); assay: Inhibition of human neutrophil cathepsin G at 10 uM using N-Succinyl-Ala-Ala-Pro-Phe-p-nitroanilide as substrate preincubated for 30 mins followed by substrate addition measured at 1 min time interval for 5 mins by fluorescence assay; settings: in the assay text read “absorbance assay” for “fluorescence assay”
T2 sequence (whole entry): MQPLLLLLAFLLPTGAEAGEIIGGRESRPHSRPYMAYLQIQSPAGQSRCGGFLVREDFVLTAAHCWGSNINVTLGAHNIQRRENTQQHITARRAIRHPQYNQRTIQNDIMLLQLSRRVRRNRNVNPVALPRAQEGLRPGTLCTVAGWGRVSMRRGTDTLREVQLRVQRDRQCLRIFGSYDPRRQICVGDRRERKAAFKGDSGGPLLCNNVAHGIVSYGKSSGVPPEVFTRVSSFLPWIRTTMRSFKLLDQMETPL
Method in brief: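 Compound or DMSO preincubated with 200 nM human neutrophil cathepsin G for 30 min at 37°C in 100 mM HEPES, 500 mM NaCl, pH 7.4. Started with Suc-AAPF-pNA (2 mM stock). Absorbance at 410 nm read every 1 min for 5 min. Initial slope gives velocity; % activity relative to DMSO.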

[6] = biological target: Chymotrypsinogen A (Bos taurus, UniProt P00766); assay: Inhibition of bovine pancreas alpha-chymotrypsin using KSp21 as substrate preincubated for 30 mins followed by substrate addition measured after 50 to 60 mins by fluorescence assay
[7] = biological target: T3, Rhomboid protease GlpG (Escherichia coli (strain K12)) (UniProt P09391); assay: Binding affinity to recombinant Escherichia coli rhomboid protease GlpG His150 mutant expressed in Escherichia coli C43(DE3) cells by electrospray mass spectrometric analysis
T3 sequence (whole entry): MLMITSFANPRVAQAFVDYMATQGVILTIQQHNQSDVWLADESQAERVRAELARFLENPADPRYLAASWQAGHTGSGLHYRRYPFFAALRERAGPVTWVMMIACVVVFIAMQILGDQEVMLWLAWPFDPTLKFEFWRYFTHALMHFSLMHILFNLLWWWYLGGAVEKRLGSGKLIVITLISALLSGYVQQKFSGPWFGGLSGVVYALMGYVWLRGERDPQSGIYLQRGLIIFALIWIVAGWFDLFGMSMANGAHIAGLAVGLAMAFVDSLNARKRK
Method in brief: (§2)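 GlpG (wild type or rhomboid mutants) expressed in E. coli C43(DE3) and purified, then reacted in vitro with compound or vehicle. Covalent adduct detected by electrospray mass spectrometry as an added peak with the expected mass shift over free enzyme. Two independent experiments.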

[8] = biological target: Chymotrypsinogen A (Bos taurus) (UniProt P00766); assay: Inhibition of bovine alpha-chymotrypsin at 250 uM using N-Succinyl-Ala-AlaPro-Phe-p-nitroanilide as substrate incubated for 30 mins followed by substrate addition measured over 5 mins by spectroscopic method
[9] = test system: T4, Rhomboid protease GlpG (Escherichia coli (strain K12)), P09391 [H254A]; assay: Binding affinity to recombinant Escherichia coli rhomboid protease GlpG H254A mutant expressed in Escherichia coli C43(DE3) cells by electrospray mass spectrometric analysis; method in brief: as §2
T4 sequence (whole entry): T3 sequence (whole entry) with H254A

[10] = test system: Escherichia coli; assay: Binding affinity to wild type recombinant Escherichia coli rhomboid protease GlpG expressed in Escherichia coli C43(DE3) cells by electrospray mass spectrometric analysis; method in brief: as §2
[11] = Inhibition of recombinant Escherichia coli N-terminal His-tagged rhomboid protease GlpG expressed in Escherichia coli C43(DE3) cells using KSp76 as substrate incubated for 1 hr followed by substrate addition by fluorescence assay; method in brief: as §1
[12] = test system: T5, Rhomboid protease GlpG (Escherichia coli (strain K12)), P09391 [S201T]; assay: Binding affinity to recombinant Escherichia coli rhomboid protease GlpG S201T mutant expressed in Escherichia coli C43(DE3) cells by electrospray mass spectrometric analysis; method in brief: as §2
T5 sequence (whole entry): T3 sequence (whole entry) with S201T

[13] = test system: Escherichia coli; assay: (§3) Reversible inhibition of recombinant Escherichia coli N-terminal His-tagged rhomboid protease GlpG expressed in Escherichia coli C43(DE3) cells assessed as recovery of enzyme activity at 50 uM using KSp76 as substrate preincubated for 1 hr followed by substrate addition measured over 120 mins by rapid dilution based fluorescence assay
Method in brief: (§4)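 Rapid-dilution recovery. Inhibitor preincubated 1 h with 0.4 µM GlpG in 20 mM HEPES-NaOH pH 7.4, 150 mM NaCl, 0.05% DDM, then diluted 100-fold into buffer with 10 µM KSp76. Fluorescence (ex 553/em 583) monitored continuously for 120 min.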

[14] = test system: Escherichia coli; assay: as §3, with “1” for “50”; method in brief: as §4
[15] = test system: Escherichia coli; assay: as §3, with “10” for “50”; method in brief: as §4

O=c1oc(-c2cccc(F)c2)nc2ccccc12
inhibition [1]: inactive

O=c1oc(/C=C/c2ccc(F)c(F)c2)nc2ccccc12
inhibition [1]: inactive

COc1ccc(/C=C/c2nc3ccccc3c(=O)o2)cc1
IC50 [2]: 48 µM
inhibition [3]: inactive
inhibition [1]: Active
inhibition [4]: inactive
inhibition [5]: inactive

CCC(=O)Oc1c(/C=C/c2nc3ccccc3c(=O)o2)cccc1OC
inhibition [1]: inactive

O=c1oc(Cl)c(Cl)c2ccccc12
IC50 [6]: 3.5 µM
inhibition [3]: Active
inhibition [4]: Active

O=c1oc(-c2cccc(Br)c2)nc2ccccc12
inhibition [1]: inactive

COc1ccc(-c2nc3ccccc3c(=O)o2)cc1
inhibition [1]: inactive

O=c1oc(-c2ccco2)nc2ccccc12
inhibition [1]: inactive

O=c1oc(-c2ccc(F)cc2)nc2ccccc12
inhibition [1]: inactive

O=c1oc(-c2ccccc2F)nc2ccccc12
inhibition [1]: inactive

O=c1oc(/C=C/c2ccccc2Cl)nc2ccccc12
Activity [7]: Active
inhibition [8]: inactive
Activity [9]: inactive
Activity [10]: Active
IC50 [11]: 4.4 µM
Activity [12]: inactive
inhibition [3]: inactive
inhibition [1]: Active
inhibition [4]: inactive
inhibition [5]: Active
inhibition [13]: Active

O=c1oc(-c2ccccc2)nc2ccccc12
inhibition [1]: inactive

O=c1oc(/C=C/c2ccccc2)nc2ccccc12
inhibition [8]: inactive
Activity [10]: Active
IC50 [2]: 3.7 µM
inhibition [3]: inactive
inhibition [1]: Active
inhibition [4]: inactive
inhibition [5]: Active

O=C1CC(c2ccccc2)N1C(=O)Oc1ccccc1 (configuration not stated)
inhibition [14]: Active

COc1oc(=O)c2cc(N)ccc2c1Cl
inhibition [15]: inactive

Source: ChEMBL document CHEMBL4184297, “Discovery and validation of 2-styryl substituted benzoxazin-4-ones as a novel scaffold for rhomboid protease inhibitors” (Bioorg Med Chem Lett, 2018)
